Measured values taken from paper PMC8969127 (Molecular Pharmacology, 2022).
Read-outs that look alike come from different tables or passages of the source.

Experiments:
Format in all cases: cell-based
[1] = target: T1, CatSper (Homo sapiens, UniProt Q7RTX7+Q86XQ3+Q8NEC5+Q96P56); experiment: Human sperm calcium influx assay, activation; conditions: for Emax: read-out: Emax, %, Steroid Alone; for Emax, %, Steroid Alone: percent of response to saturating PROG (3 µM); for fold less potent than PROG (calcium influx): relative to PROG; for fold lower activity than the corresponding pregnanolones (10–11): hydroxylation of the 21 position
Method in brief: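 Semen from healthy donors was liquefied at 37 °C, washed twice in low pH/low K+ buffer (pH 6.7, 0.2 mM CaCl2), then loaded with 10 µM Fluo-4-AM plus 1 mM probenecid, 30 min, room temperature, dark. On FLIPR, buffer was added first, then openers 2 min later. Fluorescence was read for 7 min at 2-s intervals. EC50 came from 8-point, 3-fold dilutions in duplicate, peak height, four-parameter fit. Emax is relative to 3 µM progesterone. Activators were retested with 30 µM mibefradil.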

[2] = target: T1, CatSper; conditions: for IC50: human sperm, mean ±SD
[3] = tested on: human sperm; experiment: Computer-assisted sperm analysis
Method in brief: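 Donor semen was liquefied ≥40 min at 37 °C, then swim-up in HAM's F10 for 1 h at 37 °C, 5% CO2. Cells were adjusted to 10x10^6/mL and capacitated in HAM's F10 with 5% BSA and 15 mM NaHCO3 at 37 °C, 5% CO2, with test compound or DMSO. HAM was induced with 100 nM progesterone or 100 nM PGE1. CASA at 37 °C used ≥10 fields, ≥200 cells. Motility classes came from VAP/VSL/VCL-derived LIN and STR, normalized to vehicle controls, ≥3 experiments.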

[4] = pEC50, calcium influx, Steroid Alone, human sperm, mean ±SD

CC(=O)[C@@]1(O)CC[C@H]2[C@@H]3CCC4=CC(=O)CCC4=C3[C@@H](c3ccc(N(C)C)cc3)C[C@@]21C [compound 32, ulipristal]
EC50 [1, 4]: 3550 nM
Emax [1]: 106%

C[C@@H]1CC2=CC(=O)CC[C@@H]2[C@@H]2[C@@H]1[C@@H]1CC[C@H](O)[C@@]1(C)C[C@@H]2C [compound 40, 7α,11β-dimethylandrolone]
pEC50, calcium influx, Steroid Alone ([1]; human sperm, mean ±SD): 6.06 ± 0.49
Emax, %, Steroid Alone [1]: 80%

CC(=O)[C@H]1CC[C@H]2[C@@H]3C[C@@H](C)[C@@]4(O)CC(=O)CC[C@]4(C)[C@H]3CC[C@]12C [compound 22, 5α-hydroxy-6β-methylpregnan-3,20-dione]
EC50 [1, 4]: 5010 nM
Emax [1]: 95%

CC(=O)C1(O)CCC2C3CCC4=CC(=O)CCC4(C)C3CCC21C (stereo not drawn) [compound 25, 17α-hydroxyprogesterone]
EC50 [1, 4]: 10.5 nM
Emax [1]: 115%
fold less potent than PROG (calcium influx) [1]: threefold

CC(=O)[C@H]1CC[C@H]2[C@@H]3CC[C@H]4CC(=O)CC[C@]4(C)[C@H]3CC[C@]12C [compound 15, 5β-dihydroprogesterone]
pEC50, calcium influx, Steroid Alone ([1]; human sperm, mean ±SD): 6.87 ± 0.17
Emax, %, Steroid Alone [1]: 95%
fold less potent than PROG (calcium influx) [1]: ~30 fold

CC(=O)[C@@]1(O)CC[C@H]2[C@@H]3C[C@H](C)C4=CC(=O)CC[C@]4(C)[C@H]3CC[C@@]21C [compound 30, 17α-hydroxy-6α-methylprogesterone]
fold reduction of activity relative to 17α-hydroxyprogesterone ([1]; addition of a 6α-methyl group): 47 fold
pEC50, calcium influx, Steroid Alone ([1]; human sperm, mean ±SD): 6.33 ± 0.10
Emax, %, Steroid Alone [1]: 96%

CC(=O)[C@H]1CC[C@H]2[C@@H]3C[C@H]4O[C@]45CC(=O)CC[C@]5(C)[C@H]3CC[C@]12C [compound 17, 5β,6β-epoxypregnan-3,20-dione]
EC50 [1, 4]: 417 nM
Emax [1]: 84%

C[C@]12CC[C@H]3[C@@H](CCC4=CC(=O)CC[C@@]43C)[C@@H]1CC[C@@H]2O [compound 36, testosterone]
EC50 [1]: 219 nM
Emax [1]: 114%

CC(=O)[C@H]1CC[C@H]2[C@@H]3CC[C@@H]4C[C@@H](O)CC[C@]4(C)[C@H]3CC[C@]12C [compound 13, 3β,5β-pregnanolone]
pEC50, calcium influx, Steroid Alone ([1]; human sperm, mean ±SD): 6.89 ± 0.20
Emax, %, Steroid Alone [1]: 92%

CC(=O)[C@H]1CC[C@H]2[C@@H]3CCC4=CC(=O)CC[C@]4(C)[C@H]3[C@H](O)C[C@]12C [compound 24, 11α-hydroxyprogesterone]
pEC50, calcium influx, Steroid Alone ([1]; human sperm, mean ±SD): 6.90 ± 0.08
Emax, %, Steroid Alone [1]: 100%
fold less potent than PROG (calcium influx) [1]: 35 fold

CC(=O)[C@H]1CC[C@H]2[C@@H]3C[C@@H]4O[C@@]45CC(=O)CC[C@]5(C)[C@H]3CC[C@]12C [compound 16, 5α,6α-epoxypregnan-3,20-dione]
EC50 [1, 4]: 832 nM
Emax [1]: 83%

C[C@]12CCC(=O)C=C1[C@@H]1C[C@@H]1[C@H]1[C@@H]3[C@@H]4C[C@@H]4[C@@]4(CCC(=O)O4)[C@@]3(C)CC[C@@H]12 [compound 31, drospirenone]
EC50 [1, 4]: 525 nM
Emax [1]: 115%

CC(=O)[C@H]1[C@H](O)C[C@H]2[C@@H]3CCC4=CC(=O)CC[C@]4(C)[C@H]3CC[C@@]21C [compound 28, 16α-hydroxyprogesterone]
pEC50, calcium influx, Steroid Alone ([1]; human sperm, mean ±SD): 6.77 ± 0.18
Emax, %, Steroid Alone [1]: 106%
fold less potent than PROG (calcium influx) [1]: 46 fold

CCCCC[C@H](O)/C=C/[C@H]1[C@H](O)CC(=O)[C@@H]1CCCCCCC(=O)O [compound 2, prostaglandin E1]
EC50 [1, 4]: 3.98 nM
Emax [1]: 101%

C[C@H]1C[C@]2(C)[C@@H](O)CC[C@H]2[C@@H]2CCC3=CC(=O)CC[C@@H]3[C@H]21 [compound 38, 11β-methyl-19-nortestosterone]
pEC50, calcium influx, Steroid Alone ([1]; human sperm, mean ±SD): 6.37 ± 0.32
Emax, %, Steroid Alone [1]: 85%

CC(=O)[C@H]1CC[C@H]2[C@@H]3CC[C@@H]4C[C@H](O)CC[C@]4(C)[C@H]3CC[C@]12C [compound 11, 3α,5β-pregnanolone]
pEC50, calcium influx, Steroid Alone ([1]; human sperm, mean ±SD): 6.26 ± 0.25
Emax, %, Steroid Alone [1]: 102%

C[C@@H]1CC2=CC(=O)CC[C@@H]2[C@H]2CC[C@]3(C)[C@@H](O)CC[C@H]3[C@@H]21 [compound 39, 7α-methyl-19-nortestosterone]
pEC50, calcium influx, Steroid Alone ([1]; human sperm, mean ±SD): 6.25 ± 0.37
Emax, %, Steroid Alone [1]: 86%

CC(=O)[C@H]1CC[C@H]2[C@@H]3C[C@H](C)C4=CC(=O)CC[C@]4(C)[C@H]3CC[C@]12C [compound 20, 6α-methylprogesterone]
pEC50, calcium influx, Steroid Alone ([1]; human sperm, mean ±SD): 6.16 ± 0.14
Emax, %, Steroid Alone [1]: 96%
fold less potent than PROG (calcium influx) [1]: 190 fold

C[C@]12CC[C@@H](O)C[C@@H]1CC[C@@H]1[C@@H]2CC[C@]2(C)[C@@H](C(=O)CO)CC[C@@H]12 [compound 27, 3α,5α-THDOC]
pEC50, calcium influx, Steroid Alone ([1]; human sperm, mean ±SD): 6.05 ± 0.21
fold lower activity than the corresponding pregnanolones (10–11) [1]: threefold
Emax, %, Steroid Alone [1]: 96%
fold less potent than PROG (calcium influx) [1]: ≥ 240 fold

COCC(=O)O[C@]1(CCN(C)CCCc2nc3ccccc3[nH]2)CCc2cc(F)ccc2[C@@H]1C(C)C [mibefradil]
calcium influx elicited by the blocker itself ([1]; ML218 up to 100 µM, mibefradil at higher concentrations): we did not observe a mibefradil-induced calcium influx
block of calcium influx for all modes of channel opening ([2]; blocker 30 µM): completely blocked influx
IC50 ([2]; pIC50, inhibition of PGE1-induced calcium influx, opener 10 nM PGE1 (EC80)): 8320 nM
IC50 ([2]; pIC50, inhibition of l-sirenin-induced calcium influx, opener 3 µM l-sirenin (EC80)): 8130 nM
concentration that completely ablated total and progressive motility ([3]; CASA, human sperm): 30 µM
concentration that completely ablated HAM ([3]; HAM induced with 100 nM PROG or 100 nM PGE1, 4 hours, capacitating conditions): 10 µM

CC(=O)[C@H]1CC[C@H]2[C@@H]3C[C@@H](C)C4=CC(=O)CC[C@]4(C)[C@H]3CC[C@]12C [compound 19, 6β-methylprogesterone]
pEC50, calcium influx, Steroid Alone ([1]; human sperm, mean ±SD): 6.58 ± 0.12
Emax, %, Steroid Alone [1]: 90%

C=C1C[C@H]2[C@@H]3CCC4=CC(=O)CC[C@@H]4[C@H]3CC[C@]2(C)[C@@]1(OC(C)=O)C(C)=O [compound 35, segesterone acetate]
pEC50, calcium influx, Steroid Alone ([1]; human sperm, mean ±SD): <5
Emax, %, Steroid Alone [1]: 57%

CC(=O)O[C@]1(C(C)=O)CC[C@H]2[C@@H]3CCC4=CC(=O)CCC4=C3[C@@H](c3ccc(N(C)C)cc3)C[C@@]21C [compound 34, ulipristal acetate]
EC50 [1, 4]: > 10000 nM
Emax [1]: 27%

CC(=O)[C@H]1CC[C@H]2[C@@H]3CC[C@H]4C[C@H](O)CC[C@]4(C)[C@H]3CC[C@]12C [compound 10, 3α,5α-pregnanolone]
pEC50, calcium influx, Steroid Alone ([1]; human sperm, mean ±SD): 6.56 ± 0.21
Emax, %, Steroid Alone [1]: 85%

CC(=O)[C@H]1CC[C@H]2[C@@H]3C[C@@H](O)C4=CC(=O)CC[C@]4(C)[C@H]3CC[C@]12C [compound 21, 6β-hydroxyprogesterone]
pEC50, calcium influx, Steroid Alone ([1]; human sperm, mean ±SD): 6.91 ± 0.10
Emax, %, Steroid Alone [1]: 116%

C[C@]12CC[C@@H]3c4ccc(O)cc4CC[C@H]3[C@@H]1CC[C@@H]2O [compound 37, 17β-estradiol]
EC50 [1, 4]: 295 nM
Emax [1]: 94%

CC(=O)[C@H]1CC[C@H]2[C@@H]3CCC4=CC(=O)C(C)(C)C[C@]4(C)[C@H]3CC[C@]12C [compound 18, 2,2-dimethylprogesterone]
pEC50, calcium influx, Steroid Alone ([1]; human sperm, mean ±SD): 6.31 ± 0.16
Emax, %, Steroid Alone [1]: 99%
fold less potent than PROG (calcium influx) [1]: 135 fold

CC(=O)[C@H]1CC[C@H]2[C@@H]3CC[C@H]4CC(=O)CC[C@]4(C)[C@H]3CC[C@]12C [compound 14, 5α-dihydroprogesterone]
pEC50, calcium influx, Steroid Alone ([1]; human sperm, mean ±SD): 6.99 ± 0.05
Emax, %, Steroid Alone [1]: 87%
fold less potent than PROG (calcium influx) [1]: ~30 fold

C[C@]12CC[C@@H](O)C[C@H]1CC[C@@H]1[C@@H]2CC[C@]2(C)[C@@H](C(=O)CO)CC[C@@H]12 [compound 26, 3α,5β-THDOC]
pEC50, calcium influx, Steroid Alone ([1]; human sperm, mean ±SD): 5.80 ± 0.26
fold lower activity than the corresponding pregnanolones (10–11) [1]: threefold
Emax, %, Steroid Alone [1]: 100%
fold less potent than PROG (calcium influx) [1]: ≥ 240 fold

C[C@H]1C[C@]2(C)[C@@H](O)CC[C@H]2[C@H]2[C@H]1[C@H]1CCC(=O)C=C1C[C@@H]2C [compound 41, 7β,11β-dimethylandrolone]
pEC50, calcium influx, Steroid Alone ([1]; human sperm, mean ±SD): 5.41 ± 0.24
Emax, %, Steroid Alone [1]: 42%

CC(=O)[C@H]1CC[C@H]2[C@@H]3CC[C@H]4C[C@@H](O)CC[C@]4(C)[C@H]3CC[C@]12C [compound 12, 3β,5α-pregnanolone]
pEC50, calcium influx, Steroid Alone ([1]; human sperm, mean ±SD): 7.16 ± 0.11
Emax, %, Steroid Alone [1]: 99%

CC#C[C@]1(O)CC[C@H]2[C@@H]3CCC4=CC(=O)CCC4=C3[C@@H](c3ccc(N(C)C)cc3)C[C@@]21C [compound 33, mifepristone (RU-486)]
EC50 [1, 4]: 4680 nM
Emax [1]: 109%

CC(=O)[C@H]1CC[C@H]2[C@@H]3CCC4=CC(=O)CC[C@]4(C)[C@H]3[C@@H](O)C[C@]12C [compound 23, 11β-hydroxyprogesterone]
EC50 [1, 4]: 18.6 nM
Emax [1]: 90%
fold less potent than PROG (calcium influx) [1]: 5 fold

CC(=O)O[C@]1(C(C)=O)CC[C@H]2[C@@H]3CCC4=CC(=O)CC[C@]4(C)[C@H]3CC[C@@]21C [compound 29, 17α-acetoxyprogesterone]
Emax, %, Steroid Alone [1]: 31%
